Assay results pooled from the literature.
Protocols differ between the studies behind these lines.

SMILES	cell line	test	system	conditions	quantity	value
COc1ccc2cc3[n+](cc2c1OC)CCc1cc2c(cc1-3)OCO2	MDCK-MDR1		Caco-2	10 µg/mL, 4 h	Papp A→B	0.39 ×10⁻⁶ cm/s
O=C(Sc1cccccc1=O)c1ccc(C(F)(F)F)cc1	HepDES19	cell growth or viability, MTS		72 h	CC50	56.1 µM
Cn1cnc2c1c(=O)n(CC(=O)Nc1c(Cl)cccc1Cl)c(=O)n2C	NCI-H1975	cell growth or viability, MTT		6.3 µg	viability	56.1%
O=c1cccccc1SSc1cccccc1=O	HepDES19	cell growth or viability, MTS		72 h	CC50	9.6 µM
CCS(=O)(=O)Nc1cccc(-c2cn(C)c(=O)c3ccccc23)c1	MDCK-MDR1		Caco-2		Papp	15 ×10⁻⁶ cm/s
O=C(Sc1cccccc1=O)c1ccccc1C(F)(F)F	HepDES19	cell growth or viability, MTS		72 h	CC50	8.6 µM
Cc1ccc2c(=O)n(-c3ccc(F)cc3)c(CCN3C(=O)c4cccc(OC(C)C)c4C3=O)nc2c1	MDCK-MDR1		Caco-2	1 µM, 90 min, pH 7.4	Papp A→B	30 ×10⁻⁶ cm/s
CC(C)Cn1c(=O)n(C)c(=O)c2c(-c3cncn3C)n(Cc3cccc4ccccc34)nc21	HEK293	cell growth or viability, MTT		24 h	CC50	> 200 µM
CC1c2cc(c(O)c(O)c2O)C(C)c2cc(c(O)c(O)c2O)C(C)c2cc(c(O)c(O)c2O)C(C)c2cc1c(O)c(O)c2O (stereo not drawn)	HEK293	cell growth or viability, ATP luminescence		24 h	CC50	102 µM
CN1CCC(NCc2cccc(-c3ccc(S(=O)(=O)NCc4ccccc4)cc3)c2)CC1	HEK293	cell growth or viability, MTT		24 h	CC50	32.3 µM
CC1c2cc(c(O)cc2O)C(C)c2cc(c(O)cc2O)C(C)c2cc(c(O)cc2O)C(C)c2cc1c(O)cc2O (stereo not drawn)	HEK293	cell growth or viability, MTT		24 h	CC50	14.9 µM
O=C(O)/C=C/C=C/c1cccc(Oc2cc(Cl)cc(Cl)c2)c1	HEK293	cell growth or viability, MTT		24 h	CC50	> 200 µM
COC(=O)c1ccccc1-c1c2ccc(=N)cc-2oc2cc(N)ccc12	MDR1		MDCK-MDR1	5 µM, 2 h, pH 7.4	efflux ratio	4.92
Cc1ccc2c(c1C)NC(=O)[C@]21NN=C(c2ccccc2)S1	HEK293	cell growth or viability, MTT		24 h	CC50	100 µM
CCS(=O)(=O)Nc1ccc(OCCOCCOCCOCCOc2ccc(NS(=O)(=O)CC)cc2-c2cn(C)c(=O)c3ccccc23)c(-c2cn(C)c(=O)c3ccccc23)c1	MDCK-MDR1		Caco-2		Papp	0.13 ×10⁻⁶ cm/s
